Results reported in ChEMBL document CHEMBL1177890, “Synthesis and biological evaluation of new 2-chloro-3-((4-phenyl-1H-1,2,3-triazol-1-yl)methyl)quinoline derivatives via click chemistry approach” (2010).
≈ marks a conversion by molar mass, not a printed value.

How the values were obtained:
Format in all cases: functional
Bacillus subtilis [1] = assay: Antibacterial activity against Bacillus subtilis NCIM 2250 after 48 hrs by agar cup plate method
Summary of the method: (§1)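 Agar cup plate diffusion with compounds dissolved in DMSO. Bacteria (B. subtilis, E. coli) were grown on Mueller Hinton agar at 37 ± 0.5 °C. Fungi (C. albicans, A. niger) were grown on Czapek Dox medium at 28 ± 0.5 °C. Incubation was 48 h. The read-out was the diameter of the inhibition zone, averaged over three independent determinations.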

Escherichia coli [2] = assay: Antibacterial activity against Escherichia coli ATCC 25922 after 48 hrs by agar cup plate method; summary of the method: as §1
Candida albicans [3] = assay: Antifungal activity against Candida albicans MTCC 277 after 48 hrs by agar cup plate method; summary of the method: as §1
Aspergillus niger [4] = assay: Antifungal activity against Aspergillus niger NCIM 545 after 48 hrs by agar cup plate method; summary of the method: as §1
Bacillus subtilis [5] = assay: Antibacterial activity against Bacillus subtilis NCIM 2250 after 24 to 72 hrs by cup plate method
Summary of the method: (§2)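 MIC by cup plate method on Mueller Hinton agar plates containing compound at 0 (control), 1, 2, 3, 5, 10, 15, 20, 30 or 40 µg/mL. Plates were prepared per NCCLS M7-A5 and incubated at 37 °C. They were examined after 24 h and, where necessary, incubated further for 72 h. The MIC was taken as the lowest concentration giving inhibition.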

Escherichia coli [6] = assay: Antibacterial activity against Escherichia coli ATCC 25922 after 24 to 72 hrs by cup plate method; summary of the method: as §2
Candida albicans [7] = assay: Antifungal activity against Candida albicans MTCC 277 after 24 to 72 hrs by cup plate method; summary of the method: as §2
Aspergillus niger [8] = assay: Antifungal activity against Aspergillus niger NCIM 545 after 24 to 72 hrs by cup plate method; summary of the method: as §2

MIC (Bacillus subtilis [5]) [µg/mL]	MIC (Escherichia coli [6]) [µg/mL]	MIC (Candida albicans [7]) [µg/mL]	MIC (Aspergillus niger [8]) [µg/mL]	Structure (SMILES)	diameter of the inhibition zone (DIZ) (Bacillus subtilis [1]) [mm]	diameter of the inhibition zone (DIZ) (Escherichia coli [2]) [mm]	diameter of the inhibition zone (DIZ) (Candida albicans [3]) [mm]	diameter of the inhibition zone (DIZ) (Aspergillus niger [4]) [mm]
10 (≈ 28.5 µM)	–	15 (≈ 42.8 µM)	15 (≈ 42.8 µM)	COc1ccc2nc(Cl)c(Cn3cc(-c4ccccc4)nn3)cc2c1	16.7	–	15.7	16.3
10 (≈ 28.5 µM)	10 (≈ 28.5 µM)	15 (≈ 42.8 µM)	20 (≈ 57 µM)	COc1ccc2cc(Cn3cc(-c4ccccc4)nn3)c(Cl)nc2c1	16	16.4	14	–
–	–	5 (≈ 14.2 µM)	–	COC1=CC(=O)C[C@@H](C)[C@]12Oc1c(Cl)c(OC)cc(OC)c1C2=O [GRISEOFULVIN]	–	–	16.9	16.6

The remaining lines, values behind:

Structure (SMILES)	MIC (Bacillus subtilis [5]) [µg/mL]	MIC (Escherichia coli [6]) [µg/mL]	MIC (Candida albicans [7]) [µg/mL]	MIC (Aspergillus niger [8]) [µg/mL]	diameter of the inhibition zone (DIZ) (Bacillus subtilis [1]) [mm]	diameter of the inhibition zone (DIZ) (Escherichia coli [2]) [mm]	diameter of the inhibition zone (DIZ) (Candida albicans [3]) [mm]	diameter of the inhibition zone (DIZ) (Aspergillus niger [4]) [mm]
Clc1nc2ccccc2cc1Cn1cc(-c2ccccc2)nn1	15 (≈ 46.8 µM)	15 (≈ 46.8 µM)	15 (≈ 46.8 µM)	20 (≈ 62.3 µM)	13.5	12	16	10
Cc1ccc2nc(Cl)c(Cn3cc(-c4ccccc4)nn3)cc2c1	25 (≈ 74.7 µM)	15 (≈ 44.8 µM)	15 (≈ 44.8 µM)	10 (≈ 29.9 µM)	11.4	14	14.7	16.1
CCc1cccc2cc(Cn3cc(-c4ccccc4)nn3)c(Cl)nc12	10 (≈ 28.7 µM)	15 (≈ 43 µM)	15 (≈ 43 µM)	–	16.1	15.9	14	–
Cc1ccc2cc(Cn3cc(-c4ccccc4)nn3)c(Cl)nc2c1	10 (≈ 29.9 µM)	15 (≈ 44.8 µM)	10 (≈ 29.9 µM)	–	16.6	14	16.4	–
Cc1cccc2cc(Cn3cc(-c4ccccc4)nn3)c(Cl)nc12	20 (≈ 59.7 µM)	20 (≈ 59.7 µM)	25 (≈ 74.7 µM)	20 (≈ 59.7 µM)	12	12	13.4	12.7
CCOc1ccc2nc(Cl)c(Cn3cc(-c4ccccc4)nn3)cc2c1	–	–	10 (≈ 27.4 µM)	–	–	–	16.5	12.8
CN[C@@H]1[C@H](O[C@H]2[C@H](O[C@H]3[C@H](O)[C@@H](O)[C@H](N=C(N)N)[C@@H](O)[C@@H]3N=C(N)N)O[C@@H](C)[C@]2(O)C=O)O[C@@H](CO)[C@H](O)[C@H]1O [STREPTOMYCIN]	5 (≈ 8.6 µM)	5 (≈ 8.6 µM)	–	5 (≈ 8.6 µM)	16.5	16.1	–	–
